Experimental findings from paper PMC9616053 (ACS chemical neuroscience, 2022) are described below.

*1 amine or outer side, *2 acyl side, *3 side chain or, on linkers, in order; H or OH if unused. Where a SMILES comes first, the peptide text is derived from it. [ ]: non-standard residue; d: D form. X1 = Cc1ccc2c(c1)CCN([*:1])[C@@H]2C(=O)[*:2]

Test [1] concerns the target T1, Casp6 (Homo sapiens, UniProt P55212).
T1 sequence (P55212 24-179 limits assumed): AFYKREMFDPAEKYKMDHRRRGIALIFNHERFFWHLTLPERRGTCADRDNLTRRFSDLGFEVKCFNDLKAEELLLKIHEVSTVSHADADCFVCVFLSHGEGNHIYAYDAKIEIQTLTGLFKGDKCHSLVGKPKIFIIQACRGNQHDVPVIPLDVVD
T1 sequence (P55212 194-293 limits assumed): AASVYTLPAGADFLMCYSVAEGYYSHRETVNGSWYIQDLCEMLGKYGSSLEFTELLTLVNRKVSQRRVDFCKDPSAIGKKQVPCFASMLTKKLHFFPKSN
Put plainly: in vitro caspase panel assay, Casp6. It is filed as biochemical.

The test system of test [2] is cultured rat hippocampal neurons expressing P301S tau. In kind it is cell-based. The conditions noted are these: 10 μM for 3 days, versus untreated wild-type and P301S tau neurons. The gist of the method:
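Primary hippocampal cultures from Sprague-Dawley rat pups at postnatal day 0 or 1. At 5–7 DIV, neurons were co-transfected with plasmids for DsRed (morphology label) and GFP-tagged wild-type or P301S tau. Test compound was added at 17–18 DIV for 3 days. Live neurons were imaged at 20–21 DIV.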

The target of test [3] is Cathepsin B (Homo sapiens, UniProt P07858). Put plainly: Cathepsin B inhibition. In kind it is biochemical.
The target in test [4] is T2, Casp1 (Homo sapiens, UniProt P29466).
T2 sequence (P29466 120-297 limits assumed): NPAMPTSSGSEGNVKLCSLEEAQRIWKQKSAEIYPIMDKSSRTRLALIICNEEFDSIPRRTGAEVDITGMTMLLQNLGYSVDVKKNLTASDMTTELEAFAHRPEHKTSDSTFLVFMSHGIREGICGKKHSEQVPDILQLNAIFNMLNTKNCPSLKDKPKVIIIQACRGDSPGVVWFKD
T2 sequence (P29466 317-404 limits assumed): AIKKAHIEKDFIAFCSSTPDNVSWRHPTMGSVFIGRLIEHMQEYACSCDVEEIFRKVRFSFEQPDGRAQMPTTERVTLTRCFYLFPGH
Put plainly: in vitro caspase panel assay, Casp1. It is filed as biochemical.

Test [5] has as its target T3, Casp7 (Homo sapiens, UniProt P55210).
T3 sequence (P55210 24-198 limits assumed): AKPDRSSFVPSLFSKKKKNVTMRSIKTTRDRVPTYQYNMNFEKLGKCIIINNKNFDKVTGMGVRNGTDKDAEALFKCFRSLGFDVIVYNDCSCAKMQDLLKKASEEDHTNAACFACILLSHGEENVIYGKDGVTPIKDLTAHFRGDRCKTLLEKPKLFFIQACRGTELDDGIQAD
T3 sequence (P55210 207-303 limits assumed): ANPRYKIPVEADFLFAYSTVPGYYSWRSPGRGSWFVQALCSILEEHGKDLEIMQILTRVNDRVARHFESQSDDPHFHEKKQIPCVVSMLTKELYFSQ
Put plainly: in vitro caspase panel assay, Casp7. In kind it is biochemical.

In test [6] the target is T4, Casp3 (Homo sapiens, UniProt P42574).
T4 sequence (P42574 29-175 limits assumed): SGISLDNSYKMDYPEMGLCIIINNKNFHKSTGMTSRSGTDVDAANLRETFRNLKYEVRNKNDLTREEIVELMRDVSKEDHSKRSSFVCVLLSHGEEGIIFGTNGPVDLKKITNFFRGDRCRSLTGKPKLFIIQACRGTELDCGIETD
T4 sequence (P42574 176-277 limits assumed): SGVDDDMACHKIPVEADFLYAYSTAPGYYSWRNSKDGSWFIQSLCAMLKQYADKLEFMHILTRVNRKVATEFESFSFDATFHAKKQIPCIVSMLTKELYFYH
Put plainly: fluorescence-based in vitro biochemical. The following applies: for Casp2 Selectivity, Ki (Casp3) / Ki (Casp2): Table 1.

Test [7] deals with Thrombin a (Homo sapiens, UniProt P00734). Briefly: Thrombin a inhibition. In kind it is biochemical.
For test [8], the target named is T5, Casp2 (Homo sapiens, UniProt P42575).
T5 sequence (P42575 170-325 limits assumed): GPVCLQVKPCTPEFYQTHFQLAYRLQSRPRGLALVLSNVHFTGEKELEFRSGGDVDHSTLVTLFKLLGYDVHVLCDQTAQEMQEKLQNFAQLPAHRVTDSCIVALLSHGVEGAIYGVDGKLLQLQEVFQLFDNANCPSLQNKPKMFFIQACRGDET
T5 sequence (P42575 348-452 limits assumed): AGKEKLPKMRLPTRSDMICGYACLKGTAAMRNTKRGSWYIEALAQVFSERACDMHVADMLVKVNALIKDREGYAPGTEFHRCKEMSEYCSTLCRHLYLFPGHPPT
Put plainly: fluorescence-based in vitro biochemical.

Test [9] concerns primary hippocampal neurons from transgenic mice overexpressing P301S tau. Briefly: mEPSC recording in primary hippocampal neurons from PS19. In kind it is cell-based, mouse. The conditions noted are these: 10 μM, 3 days; for average frequency of mEPSCs: six groups.
In test [10] the target is T6, Casp2-mediated cleavage of tau at D314 (Homo sapiens, UniProt P42575).
T6 sequence (P42575 170-325 limits assumed): T5 sequence (P42575 170-325 limits assumed)
T6 sequence (P42575 348-452 limits assumed): T5 sequence (P42575 348-452 limits assumed)
Put plainly: in vitro caspase-2-catalyzed tau cleavage assay. In kind it is biochemical.

Test [11] addresses T7, Casp9 (Homo sapiens, UniProt P55211).
T7 sequence (P55211 1-315 limits assumed): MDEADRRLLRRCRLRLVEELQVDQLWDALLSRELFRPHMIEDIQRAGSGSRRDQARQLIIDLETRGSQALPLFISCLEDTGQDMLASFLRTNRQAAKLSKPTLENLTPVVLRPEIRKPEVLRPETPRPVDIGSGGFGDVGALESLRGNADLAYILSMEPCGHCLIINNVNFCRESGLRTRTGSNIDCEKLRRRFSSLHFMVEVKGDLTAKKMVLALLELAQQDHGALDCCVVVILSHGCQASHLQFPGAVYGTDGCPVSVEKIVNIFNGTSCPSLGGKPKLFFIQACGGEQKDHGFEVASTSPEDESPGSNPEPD
T7 sequence (P55211 331-416 limits assumed): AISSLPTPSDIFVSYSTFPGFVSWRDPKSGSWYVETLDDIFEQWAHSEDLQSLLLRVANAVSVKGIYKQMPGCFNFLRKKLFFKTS
Put plainly: in vitro caspase panel assay, Casp9. It is filed as biochemical.

Consider `Cc1ccc2c(c1)CCN(C(=O)[C@@H](NC(=O)[C@H](CCCC(=O)O)NC(=O)[C@@H]1Cc3ccccc3N1)C(C)C)[C@@H]2C(=O)N[C@H](C#N)CC(=O)O` [Compound 1, (S)-6-(((S)-1-((S)-1-(((S)-2-carboxy-1-cyanoethyl)carbamoyl)-6-methyl-3,4-dihydroisoquinolin-2(1H)-yl)-3-methyl-1-oxobutan-2-yl)amino)-5-((S)-indoline-2-carboxamido)-6-oxohexanoic acid], for which, in test [1], the Ki was greater than 100 µM and the “selectivity Casp2 versus Casp6” value was greater than 2000 fold. In addition, the “density of dendritic spines” value in [2] was “no significant differences”. For the same molecule, in test [3], the IC50 came out at 18.6 µM and the “activity at cathepsin B” value is recorded as “weak activity”. In [4], the inhibition constant (Ki) was greater than 100 µM and the “selectivity Casp2 versus Casp1” value is recorded as greater than 2000 fold. Besides, in [5], the Ki is 15.8 µM and the “selectivity Casp2 versus Casp7” value is greater than 2000 fold. For the same molecule, in test [6], the Ki is 0.933 µM and the “Casp2 Selectivity, Ki (Casp3) / Ki (Casp2)” value came out at 123. Moreover, in test [7], the IC50 is greater than 100 µM and the “activity at thrombin” value is on record as “weak activity”. Besides, affinity in [8] was put at a Ki of 0.00759 µM. Further, in [9], the “average amplitude of mEPSC responses, Tau −/+ versus Tau −/− neurons” value is “do not differ significantly”; the “cumulative curve of mEPSC amplitudes, Tau −/+ compared with Tau −/−” value is on record as “not significantly shifted”; the “average frequency of mEPSCs” value was “no significant differences”. This molecule registered an IC50 in test [10] of 2.02 µM. In test [11], the Ki is greater than 31.6 µM and the “selectivity Casp2 versus Casp9” value is greater than 2000 fold.
For `CC(=O)N[C@H](C(=O)N[C@@H](CC(=O)O)C(=O)N[C@H](C(=O)N1CCc2cc(C)ccc2[C@H]1C(=O)N[C@H](C=O)CC(=O)O)C(C)C)C(C)C` [Compound 2b, (S)-3-((S)-2-acetamido-3-methylbutanamido)-4-(((S)-1-((S)-1-(((S)-1-carboxy-3-oxopropan-2-yl)carbamoyl)-6-methyl-3,4-dihydroisoquinolin-2(1H)-yl)-3-methyl-1-oxobutan-2-yl)amino)-4-oxobutanoic acid] (Ac-VDV[X1]D-aldehyde), the Ki in test [1] was greater than 100 µM; in test [4], 2.75 µM; in test [5] it was greater than 31.6 µM; in [11] it was greater than 31.6 µM. The same molecule showed an IC50 in test [3] of 38 µM. In addition, the “Casp2 Selectivity, Ki (Casp3) / Ki (Casp2)” value in test [6] is reported as 70. The “cumulative curve of mEPSC amplitudes, Tau −/+ compared with Tau −/−” value in test [9] was “shifted to the left but less markedly”. The “average frequency of mEPSCs” value in [9] is recorded as “no significant differences”.

The term Ki denotes a dissociation constant, usually derived from enzyme kinetics or from competition with a known ligand. Usually IC50 stands for the concentration at which inhibition is half-maximal.
